PAFAH1B3 FP inh = inhibitors of human PAFAH1B3. Q15102. recombinant PAFAH1B3, FP-rhodamine probe, fluorescence polarization. inhibition, % at 3.39 µM. actives 0.28% (n = 340,000);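 active = inhibition above the screen-wide average of all tested compounds plus 3 SD, cut at about 25% in these data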;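 also: 0% = enzyme with DMSO only and 100% = wells lacking PAFAH1B3 protein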
ARFGAP1 inhibitor = inhibitors of rat ARFGAP1. inhibition, % at 16.5 µM. actives 0.26% (n = 360,000). Arfgap1-stimulated ARF1 GTP hydrolysis, GDP FP detection. Q62848;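 active = inhibition above a per-plate limit, mean inhibition of low control wells plus 3 SD, cut at about 25% in these data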;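 also: 0% = DMSO wells with enzyme and 100% = wells lacking Arfgap1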
Target sequence (Q62848 1-136 limits assumed): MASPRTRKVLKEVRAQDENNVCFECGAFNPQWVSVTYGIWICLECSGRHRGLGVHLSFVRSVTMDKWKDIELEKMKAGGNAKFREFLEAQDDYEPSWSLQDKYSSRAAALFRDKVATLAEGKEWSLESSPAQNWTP
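Material: rat Arfgap1 catalytic domain, aa 1-136; also added: human ARF1(Δ1-17)-GTP substrate; compound dosing: one concentration, 16.5 µM, DMSO 1.26%; incubation: GTP hydrolysis reaction 2 h at 25 °C; measured by: Tracer-displacement fluorescence polarization with EDTA stop, 620/688 nm; evaluation: % inhibition from polarization; repeats: one replicate per compound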
PAFAH2 inh = PAFAH2 (human) inhibition; Q99487; recombinant PAFAH2, FP-rhodamine activity probe, fluorescence polarization; inhibition, % at 3.39 µM; actives 0.99% (n = 340,000);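 active = inhibition above the mean over all tested compounds plus 3 SD, cut at about 30% in these data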;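 also: inhibitors block probe labeling of enzyme so polarization drops; 0% = enzyme with DMSO and 100% = wells lacking PAFAH2 protein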
PAFAH1B2 FP inh = inhibitors of human PAFAH1B2; actives 1.2% (n = 340,000); recombinant PAFAH1B2, FP-rhodamine activity probe, fluorescence polarization; inhibition, % at 3.39 µM;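 active = inhibition above the mean of all tested compounds plus 3 SD, cut at about 24% in these data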;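 also: 0% = enzyme with DMSO and 100% = wells lacking PAFAH1B2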
pPAFAH FP inh = pPAFAH (human) enzyme inhibition; Q13093; recombinant pPAFAH, FP-rhodamine probe fluorescence polarization; inhibition, % at 3.39 µM; actives 1.5% (n = 330,000);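 active = inhibition above the mean inhibition across the screen plus 3 SD, cut at about 25% in these data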;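 also: inhibitors block binding of the rhodamine activity-based probe so polarization drops; 0% = enzyme with DMSO and 100% = wells lacking pPAFAH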
Target sequence (Q13093 whole entry, looked up): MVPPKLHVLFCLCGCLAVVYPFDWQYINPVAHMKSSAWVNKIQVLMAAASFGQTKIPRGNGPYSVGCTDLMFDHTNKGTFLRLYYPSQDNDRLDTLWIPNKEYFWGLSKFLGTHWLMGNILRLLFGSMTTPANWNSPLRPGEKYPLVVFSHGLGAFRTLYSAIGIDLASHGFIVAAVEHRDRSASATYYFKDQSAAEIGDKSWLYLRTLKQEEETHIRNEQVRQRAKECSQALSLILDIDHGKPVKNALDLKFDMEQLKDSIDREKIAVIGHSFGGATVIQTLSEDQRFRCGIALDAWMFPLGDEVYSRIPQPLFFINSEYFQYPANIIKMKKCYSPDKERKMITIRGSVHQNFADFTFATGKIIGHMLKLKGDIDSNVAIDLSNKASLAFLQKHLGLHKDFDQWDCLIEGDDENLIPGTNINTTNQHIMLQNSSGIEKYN
ASAP1 GAP inh = ASAP1 ArfGAP inhibition. Q9ULH1. ASAP1-stimulated ARF1 GTP hydrolysis, GDP FP detection. inhibition, % at 16.5 µM. actives 0.19% (n = 360,000). AID 624377; in the data active = inhibition above about 25%;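 also: 0% = vehicle with enzyme and substrate and 100% = no enzyme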
PAFAH2 confirm = PAFAH2 (human) inhibition, confirmed | shares compounds with PAFAH2 inh | recombinant PAFAH2, FP-rhodamine activity probe, fluorescence polarization | inhibition, % at 3.39 µM | actives 65% (n = 2,300) | AID 493030;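 active = mean inhibition over three repeats above a set limit taken from the earlier primary screen, cut at about 30% in these data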;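 also: inhibitor blocks binding of rhodamine activity probe so polarization falls; 0% = enzyme with DMSO and 100% = wells lacking PAFAH2 protein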
Starred values were filed as active, the others as inactive; . = no result shown. Hits are enriched below; roughly 2.8% of the tested compounds scored in any of these assays.

SMILES	PAFAH1B3 FP inh	ARFGAP1 inhibitor	PAFAH2 inh	PAFAH1B2 FP inh	pPAFAH FP inh	ASAP1 GAP inh	PAFAH2 confirm
Cc1cccc(C)c1NC1=C(Cl)C(=O)OC1OC(=O)c1ccccc1 (centres undefined)	4	22	31*	3	-1	-5	-22
Nc1ccn([C@@H]2O[C@H](C(=O)N3CCN(C(=O)N4CCCCC4)CC3)[C@@H](O)[C@H]2O)c(=O)n1	.	4	.	.	.	1	.
CC(C)(C)C(=O)O/N=C1\CCS(=O)(=O)c2sccc21	-8	2	41*	6	2	-10	34*
COc1cc(OC)c(C(=O)OCC(=O)NC23CC4CC(CC(C4)C2)C3)cc1OC	7	-6	97*	1	5	2	82*
CCN(CC)C(=O)C1=C(C)N(Cc2ccccc2)C(=O)C(CC(=O)NCc2cccs2)C1 (centres undefined)	.	0	.	.	.	-7	.
O=C(O)CCC(=O)Nc1ccc(C(=O)OCC(=O)c2ccc(Cl)cc2)cc1	7	-6	42*	4	3	-11	28
CNS(=O)(=O)c1cccc(C(=O)OCC(=O)Nc2ccc(OC)cc2[N+](=O)[O-])c1	3	1	31*	-1	8	2	27
CC1=C(C(=O)N2CCCCCC2)CC(CC(=O)NCCCN(C)C)C(=O)N1Cc1ccc(C(C)(C)C)cc1 (centres undefined)	.	5	.	.	.	-11	.
CN(C)S(=O)(=O)N1CCN(Cc2ccccc2)CC1	2	6	11	-2	1	5	.
O=C(COC(=O)c1ccccn1)NCCc1ccc(Cl)cc1	20	3	10	13	5	-7	.
CCNC(=O)C1(C)CCN1CCS(=O)(=O)c1ccc(C)cc1 (centres undefined)	.	1	.	.	.	-5	.
CCCCNC(=O)c1ccccc1SCC(=O)NC1CCCCCCC1	5	0	36*	5	0	-4	28
CC(=O)c1cccc(NC(=O)COC(=O)c2cccs2)c1	0	9	81*	4	8	14	77*
O=C(NN=C1CCCC1)c1ccc(Cl)cc1	2	10	0	4	-6	-5	.
O=C(NNC(=O)c1cc(Cl)ccc1O)c1cccs1	9	5	77*	5	8	-3	73*
O=c1oc(-c2ccc([N+](=O)[O-])cc2)nc2ccccc12	3	14	74*	-5	4	-6	82*
CCOc1cccc(CNCCO)c1OCc1ccc(Cl)cc1Cl	1	4	0	6	-1	9	.
Cc1ccccc1NC(=O)COC(=O)c1ccc2c(c1)OCCO2	2	8	58*	2	.	-2	52*
COn1c2c(c3c4no[n+]([O-])c4ccc31)CCCC2	8	13	-2	-2	0	5	.
COC(=O)CSc1[nH]c(=O)cc(C)c1C#N	9	6	5	2	0	4	.
c1ccc(Nc2cccc3c(Nc4ccccc4)cccc23)cc1	5	20	-1	0	8	12	.
Cc1sc2ncnc(SCC(=O)Nc3ncccc3O)c2c1C	5	-6	66*	-4	20	22	53*
O=C1OC(c2ccc3c(c2)OCO3)N(C(=O)c2ccc(Cl)c(Cl)c2)c2ccccc21 (centres undefined)	0	0	48*	5	-11	-3	47*
CC1CC1C(=O)OCC(=O)Nc1ccc(Cl)cn1 (centres undefined)	-1	-2	47*	-6	9	-3	39*
NS(=O)(=O)c1cc(C(=O)OCC(=O)Nc2ccc(Cl)cc2[N+](=O)[O-])ccc1Cl	11	-5	-6	5	2	9	.
SMILES	PAFAH1B3 FP inh	ARFGAP1 inhibitor	PAFAH2 inh	PAFAH1B2 FP inh	pPAFAH FP inh	ASAP1 GAP inh	PAFAH2 confirm
CN1CCN(C(=O)C[C@H]2CC[C@H]3[C@@H](COC[C@@H](O)CN3C(=O)C3CCCC3)O2)CC1	.	8	.	.	.	-7	.
O=C(COC(=O)/C=C/c1ccc(F)cc1)Nc1ccc(Cl)cn1	7	-4	30*	-2	2	0	22
CC(C)=CC(=O)OCC(=O)Nc1ccc(Cl)cn1	5	0	52*	5	3	6	43*
CC(=O)NC(C)(c1ccccc1)c1nc(-c2cccc3cccnc23)cs1 (centres undefined)	.	6	.	.	.	6	.
O=C(COC(=O)c1ccccc1SCC(=O)N1CCCC1)Nc1ccc(OC(F)F)cc1	0	7	73*	4	23	-5	76*
NS(=O)(=O)c1ccc(CNC(=O)C2CCCCC2)cc1	-2	8	-2	3	-4	9	.
O=C(COC(=O)c1ccc(F)cc1)NCCc1ccc(F)cc1	1	5	36*	2	10	10	17
Cc1ccc(C(=O)OCC(=O)NCc2ccco2)cc1S(=O)(=O)N1CCOCC1	6	7	44*	0	17	-6	39*
CN(C)S(=O)(=O)c1ccc(C(=O)OCC(=O)Nc2ccc3c(c2)OCO3)cc1	5	2	-4	2	4	6	.
CN(C)S(=O)(=O)c1cccc(C(=O)OCC(=O)Nc2ccccc2OC(F)F)c1	4	-11	33*	5	11	7	25
O=C(COC(=O)C12CC3CC(CC(O)(C3)C1)C2)Nc1ccc(Br)cc1F	4	-5	30*	0	1	11	13
Cc1cccc2c(=O)oc(-c3ccccc3Cl)nc12	5	2	49*	4	8	-8	40*
Cc1c2cnn(CC(=O)NCCN3CCOCC3)c(=O)c2c(C)n1Cc1ccc(F)cc1	7	-24	-4	5	8	3	.
Cc1cc(N)ccc1NC(=O)CN1CCOCC1	11	0	-1	0	3	5	.
O=c1onc(-c2ccccc2)n1Cc1ccc([N+](=O)[O-])cc1	.	1	.	.	.	-4	.
O=C(CCC(=O)N1CCCC1)Nc1ccc(Cl)c(Cl)c1	3	5	54*	-6	23	5	57*
CCN(CC)CCNS(=O)(=O)c1ccc2c3c(cccc13)C(=O)N2	4	8	4	-2	2	1	.
CC(C)CN(C(=O)COC(=O)c1nc(Cl)ccc1Cl)c1c(N)n(Cc2ccccc2)c(=O)[nH]c1=O	-1	-10	-1	3	5	-14	.

Compound activity as filed in PubChem BioAssay.
